The structures appear in SMILES notation. Activity calls are given as the source filed them. The rule behind the calls is not given here. *1 amine or outer side, *2 acyl side, *3 side chain or, on linkers, in order; H or OH if unused. Where a SMILES comes first, the peptide text is derived from it. [ ]: non-standard residue; d: D form. The star is where a group is joined. X4 = O=C(Nc1ccc(C(F)(F)F)cc1)c1cc(/C=N\OCC(=O)*)ccc1O; X2 = C/C(=N\OCC(=O)*)c1ccc(NC(=O)c2cc(Br)ccc2O)cc1; X1 = C/C(=N\OCC(=O)[*:2])c1ccc(N[*:1])cc1; Benzoyl(5-Br-2-OH) = O=C(c1cc(Br)ccc1O)*; Palmitoyl = CCCCCCCCCCCCCCCC(=O)*; Decanoyl = CCCCCCCCCC(=O)*; X3 = O=C(c1cc(Cl)ccc1O)*; Butyryl = CCCC(=O)*

Activity data for 15 compounds are collected here from ChEMBL document CHEMBL5252539, “In vitro biological evaluation of new antimycobacterial salicylanilide-tuftsin conjugates” (Eur J Med Chem, 2017).

In this experiment the test system is Mycobacterium tuberculosis. The experiment can be described thus: Antimycobacterial activity against isoniazid and rifampicin resistant Mycobacterium tuberculosis A8 ATCC 35822 assessed as reduction in colony forming unit after 28 days by serial dilution method. It is filed as functional, organism-based. Particulars: time 28.0 day. In short, it runs like this:
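After the 4-week MIC incubation in Sula semisynthetic medium (pH 6.5), growth inhibition confirmed by plating on Löwenstein-Jensen solid medium and counting colony forming units.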
In the case of `C/C(=N\OCC(=O)N[C@H](C(=O)O)[C@@H](C)O)c1ccc(NC(=O)c2cc(Br)ccc2O)cc1`, the result was Active.

Consider `C/C(=N\OCC(=O)NCC(=O)O)c1ccc(NC(=O)c2cc(Br)ccc2O)cc1`, for which the result was Active.

For `C/C(=N\OCC(=O)NCC(=O)N[C@@H](Cc1ccccc1)C(=O)N[C@@H](CC(C)C)C(=O)NCC(=O)N[C@H](C(=O)N[C@@H](CCCCN)C(=O)N1CCC[C@@H]1C(=O)N1CCC[C@H]1C(=O)N[C@H](CCCNC(=N)N)C(=O)O)[C@@H](C)O)c1ccc(NC(=O)c2cc(Br)ccc2O)cc1`, the outcome was Active.

On to `C/C(=N\OCC(=O)NCC(=O)N[C@@H](Cc1ccccc1)C(=O)N[C@@H](CC(C)C)C(=O)NCC(=O)N[C@H](C(=O)N[C@@H](CCCCN)C(=O)N1CCC[C@@H]1C(=O)N[C@H](CCCCN)C(=O)NCC(=O)N[C@@H](C(=O)N[C@H](CCCCN)C(=O)N1CCC[C@H]1C(=O)N[C@H](CCCCN)C(=O)NCC(=O)N[C@@H](C(=O)N[C@@H](CCCCN)C(=O)N1CCC[C@@H]1C(=O)N[C@H](CCCCN)C(=O)NCC(=O)N[C@@H](C(=O)N[C@H](CCCCN)C(=O)N1CCC[C@H]1C(=O)N[C@H](CCCCN)C(=O)NCC(N)=O)[C@H](C)O)[C@H](C)O)[C@H](C)O)[C@@H](C)O)c1ccc(NC(=O)c2cc(Br)ccc2O)cc1`, for which the result was Active.

In the case of `C/C(=N\OCC(=O)NCC(=O)N[C@@H](Cc1ccccc1)C(=O)N[C@@H](CC(C)C)C(=O)NCC(=O)N[C@H](C(=O)N[C@@H](CCCCN)C(=O)N1CCC[C@@H]1C(=O)N[C@H](CCCNC(=N)N)C(=O)O)[C@@H](C)O)c1ccc(NC(=O)c2cc(Br)ccc2O)cc1`, the outcome was Active.

Regarding `C/C(=N\OCC(=O)N[C@H](C(=O)N[C@@H](CCCCN)C(=O)N1CCC[C@H]1C(=O)N1CCC[C@@H]1C(=O)N[C@H](CCCNC(=N)N)C(=O)O)[C@@H](C)O)c1ccc(NC(=O)c2cc(Br)ccc2O)cc1`, the result was Active.

Regarding `C/C(=N\OCC(=O)NCCCC[C@H](NC(=O)[C@@H]1CCCN1C(=O)[C@H](CCCCN)NC(=O)[C@@H](NC(=O)CNC(=O)[C@H](CCCCNC(=O)CO/N=C(\C)c1ccc(NC(=O)c2cc(Br)ccc2O)cc1)NC(=O)[C@@H]1CCCN1C(=O)[C@H](CCCCN)NC(=O)[C@@H](NC(=O)[C@H](CCCNC(=N)N)NC(=O)[C@@H]1CCCN1C(=O)[C@H](CCCCN)NC(=O)[C@@H](N)[C@@H](C)O)[C@@H](C)O)[C@@H](C)O)C(=O)NCC(=O)O)c1ccc(NC(=O)c2cc(Br)ccc2O)cc1` (H-TKPRTKPK(X2)GTKPK(X2)G-OH), the result was Active.

Consider `CCCCCCCCCCCCCCCC(=O)NCCCC[C@H](NC(=O)[C@@H]1CCCN1C(=O)[C@H](CCCCN)NC(=O)[C@@H](NC(=O)CO/N=C(\C)c1ccc(NC(=O)c2cc(Cl)ccc2O)cc1)[C@@H](C)O)C(=O)NCC(=O)N[C@H](C(=O)N[C@@H](CCCCN)C(=O)N1CCC[C@H]1C(=O)N[C@@H](CCCCN)C(=O)NCC(=O)N[C@H](C(=O)N[C@@H](CCCCN)C(=O)N1CCC[C@H]1C(=O)N[C@@H](CCCCN)C(=O)NCC(=O)N[C@H](C(=O)N[C@@H](CCCCN)C(=O)N1CCC[C@H]1C(=O)N[C@@H](CCCCN)C(=O)NCC(N)=O)[C@@H](C)O)[C@@H](C)O)[C@@H](C)O` (X3-[X1]TKPK(Palmitoyl)GTKPKGTKPKGTKPKG-NH2), for which the result was Active.

Turning to `C/C(=N\OCC(=O)N[C@H](C(=O)N[C@@H](CCCCN)C(=O)N1CCC[C@H]1C(=O)N[C@@H](CCCCN)C(=O)NCC(=O)N[C@H](C(=O)N[C@@H](CCCCN)C(=O)N1CCC[C@H]1C(=O)N[C@@H](CCCCN)C(=O)NCC(=O)N[C@H](C(=O)N[C@@H](CCCCN)C(=O)N1CCC[C@H]1C(=O)N[C@@H](CCCCN)C(=O)NCC(=O)N[C@H](C(=O)N[C@@H](CCCCN)C(=O)N1CCC[C@H]1C(=O)N[C@@H](CCCCN)C(=O)NCC(N)=O)[C@@H](C)O)[C@@H](C)O)[C@@H](C)O)[C@@H](C)O)c1ccc(NC(=O)c2cc(Cl)ccc2O)cc1` (X3-[X1]TKPKGTKPKGTKPKGTKPKG-NH2), the result was Active.

For `C[C@@H](O)[C@H](NC(=O)CNC(=O)[C@H](CCCCN)NC(=O)[C@@H]1CCCN1C(=O)[C@H](CCCCN)NC(=O)[C@@H](NC(=O)CNC(=O)[C@H](CCCCN)NC(=O)[C@@H]1CCCN1C(=O)[C@H](CCCCN)NC(=O)[C@@H](NC(=O)CNC(=O)[C@H](CCCCN)NC(=O)[C@@H]1CCCN1C(=O)[C@H](CCCCN)NC(=O)[C@@H](NC(=O)CO/N=C\c1ccc(O)c(C(=O)Nc2ccc(C(F)(F)F)cc2)c1)[C@@H](C)O)[C@@H](C)O)[C@@H](C)O)C(=O)N[C@@H](CCCCN)C(=O)N1CCC[C@H]1C(=O)N[C@@H](CCCCN)C(=O)NCC(N)=O` (X4-TKPKGTKPKGTKPKGTKPKG-NH2), the outcome was Active.

`CCCC(=O)NCCCC[C@H](NC(=O)[C@@H]1CCCN1C(=O)[C@H](CCCCN)NC(=O)[C@@H](NC(=O)CO/N=C(\C)c1ccc(NC(=O)c2cc(Br)ccc2O)cc1)[C@@H](C)O)C(=O)NCC(=O)N[C@H](C(=O)N[C@@H](CCCCN)C(=O)N1CCC[C@H]1C(=O)N[C@@H](CCCCN)C(=O)NCC(=O)N[C@H](C(=O)N[C@@H](CCCCN)C(=O)N1CCC[C@H]1C(=O)N[C@@H](CCCCN)C(=O)NCC(=O)N[C@H](C(=O)N[C@@H](CCCCN)C(=O)N1CCC[C@H]1C(=O)N[C@@H](CCCCN)C(=O)NCC(N)=O)[C@@H](C)O)[C@@H](C)O)[C@@H](C)O` ({Benzoyl(5-Br-2-OH)}-[X1]TKPK(Butyryl)GTKPKGTKPKGTKPKG-NH2): the result was Active.

`CCCCCCCCCC(=O)NCCCC[C@H](NC(=O)[C@@H]1CCCN1C(=O)[C@H](CCCCN)NC(=O)[C@@H](NC(=O)CO/N=C(\C)c1ccc(NC(=O)c2cc(Br)ccc2O)cc1)[C@@H](C)O)C(=O)NCC(N)=O` ({Benzoyl(5-Br-2-OH)}-[X1]TKPK(Decanoyl)G-NH2): the result was Active.

Turning to `CCCCCCCCCC(=O)NCCCC[C@H](NC(=O)[C@@H]1CCCN1C(=O)[C@H](CCCCN)NC(=O)[C@@H](NC(=O)CO/N=C(\C)c1ccc(NC(=O)c2cc(Br)ccc2O)cc1)[C@@H](C)O)C(=O)NCC(=O)N[C@H](C(=O)N[C@@H](CCCCN)C(=O)N1CCC[C@H]1C(=O)N[C@@H](CCCCN)C(=O)NCC(=O)N[C@H](C(=O)N[C@@H](CCCCN)C(=O)N1CCC[C@H]1C(=O)N[C@@H](CCCCN)C(=O)NCC(=O)N[C@H](C(=O)N[C@@H](CCCCN)C(=O)N1CCC[C@H]1C(=O)N[C@@H](CCCCN)C(=O)NCC(N)=O)[C@@H](C)O)[C@@H](C)O)[C@@H](C)O` ({Benzoyl(5-Br-2-OH)}-[X1]TKPK(Decanoyl)GTKPKGTKPKGTKPKG-NH2), the outcome was Active.

On to `CCCCCCCCCCCCCCCC(=O)NCCCC[C@H](NC(=O)[C@@H]1CCCN1C(=O)[C@H](CCCCN)NC(=O)[C@@H](NC(=O)CO/N=C(\C)c1ccc(NC(=O)c2cc(Br)ccc2O)cc1)[C@@H](C)O)C(=O)NCC(N)=O` ({Benzoyl(5-Br-2-OH)}-[X1]TKPK(Palmitoyl)G-NH2), for which the result was Active.

Regarding `CCCCCCCCCCCCCCCC(=O)NCCCC[C@H](NC(=O)[C@@H]1CCCN1C(=O)[C@H](CCCCN)NC(=O)[C@@H](NC(=O)CO/N=C(\C)c1ccc(NC(=O)c2cc(Br)ccc2O)cc1)[C@@H](C)O)C(=O)NCC(=O)N[C@H](C(=O)N[C@@H](CCCCN)C(=O)N1CCC[C@H]1C(=O)N[C@@H](CCCCN)C(=O)NCC(=O)N[C@H](C(=O)N[C@@H](CCCCN)C(=O)N1CCC[C@H]1C(=O)N[C@@H](CCCCN)C(=O)NCC(=O)N[C@H](C(=O)N[C@@H](CCCCN)C(=O)N1CCC[C@H]1C(=O)N[C@@H](CCCCN)C(=O)NCC(N)=O)[C@@H](C)O)[C@@H](C)O)[C@@H](C)O` ({Benzoyl(5-Br-2-OH)}-[X1]TKPK(Palmitoyl)GTKPKGTKPKGTKPKG-NH2), the result was Active.
